# SIAE inh – inhibitors of human sialic acid acetylesterase SIAE; actives 0.69% (n = 370,000); Q9HAT2; inhibition, % at 9.66 µM; SIAE FP-Rh probe binding, fluorescence polarization;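 active = inhibition above a cutoff: mean of compounds within the control limits plus 3 SD of those, cut at about 17% in these data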
# TCR CD3 inh – inhibitors of human TCR-CD3 interaction. TAMRA-labeled TCR probe fluorescence, biochemical. inhibition, % at 9.4 µM. actives 0.37% (n = 360,000). AID 651800;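 also: recombinant mutant TCR 2C K166C tagged with TAMRA read by polarization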
# ABHD4 inh – inhibits mouse alpha/beta hydrolase domain 4; actives 0.54% (n = 370,000); inhibition, % at 8.92 µM; Q8VD66; purified mABHD4, FP-Rh probe fluorescence polarization;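 active = inhibition exceeding the mean over every tested compound plus 3 SD, cut at about 30% in these data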
# Target sequence (Q8VD66 whole entry, looked up, the tested form may be a part): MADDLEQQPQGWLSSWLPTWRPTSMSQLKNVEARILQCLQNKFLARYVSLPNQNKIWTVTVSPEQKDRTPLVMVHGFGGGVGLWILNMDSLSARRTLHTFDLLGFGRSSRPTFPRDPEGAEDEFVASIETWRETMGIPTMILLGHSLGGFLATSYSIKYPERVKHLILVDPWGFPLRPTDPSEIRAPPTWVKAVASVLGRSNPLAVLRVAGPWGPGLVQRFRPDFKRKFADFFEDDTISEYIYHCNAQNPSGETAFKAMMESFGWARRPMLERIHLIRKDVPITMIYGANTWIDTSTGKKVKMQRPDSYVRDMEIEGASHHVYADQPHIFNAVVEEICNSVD
#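 Test system: mABHD4 protein | Buffer or medium: HEPES pH 7.0 buffer, 150 mM NaCl, 0.01% Pluronic F-127 | Probe or stimulus: FP-Rh fluorescent activity-based probe, added after compound pre-incubation | Timing: Pre-incubation 45 min, probe exposure 60 min, at 25 °C | Technique: Fluorescence polarization, excitation 525 nm, emission 598 nm, BODIPY TMR filters | Repeats: Single well per compound (singlicate)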
# Fam108B counter – Fam108B inhibition, counter-screen for RBBP9 inhibitors. recombinant Fam108B, FP-Rh probe fluorescence polarization. inhibition, % at 9.51 µM. actives 0.33% (n = 300,000). AID 1947;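 active = inhibition above the screen mean inhibition plus 3 SD, computed separately per campaign, cut at about 18% in these data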;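 also: inhibitors lower polarization as less probe binds the enzyme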
# PME-1 inh – blocks human protein phosphatase methylesterase 1 | Q9Y570 | recombinant PME-1, FP-Rh probe fluorescence polarization | inhibition, % at 5.9 µM | actives 0.53% (n = 320,000) | AID 2130;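 active = inhibition above the campaign mean of all compounds plus 3 SD, cut at about 26% in these data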;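 also: competitive labeling of PME-1 active site by serine hydrolase directed probe; inhibitors block probe labeling so polarization falls and inhibition rises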
# Target sequence (Q9Y570 whole entry, looked up): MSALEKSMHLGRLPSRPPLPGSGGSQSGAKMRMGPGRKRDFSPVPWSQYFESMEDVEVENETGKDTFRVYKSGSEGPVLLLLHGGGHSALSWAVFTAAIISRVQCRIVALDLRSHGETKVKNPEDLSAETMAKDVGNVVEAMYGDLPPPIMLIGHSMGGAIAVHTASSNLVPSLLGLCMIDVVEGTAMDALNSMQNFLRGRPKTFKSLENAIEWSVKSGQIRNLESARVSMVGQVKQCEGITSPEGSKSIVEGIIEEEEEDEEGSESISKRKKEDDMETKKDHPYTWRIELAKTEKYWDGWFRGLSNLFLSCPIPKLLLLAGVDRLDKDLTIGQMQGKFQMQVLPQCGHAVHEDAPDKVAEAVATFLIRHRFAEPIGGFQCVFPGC
# HTRA1 inhibitor – HTRA1 (human) protease inhibition | actives 0.5% (n = 340,000) | inhibition, % at 5.96 µM | recombinant HTRA1, FP-rhodamine activity-based probe, fluorescence polarization | AID 504803 | Q92743; in the data active = inhibition above about 36%
# Fam108b confirm – Fam108b (mouse) hydrolase inhibition, confirmation assay. actives 44% (n = 930). recombinant Fam108b, FP-Rh probe fluorescence polarization. AID 1978. inhibition, % at 9.51 µM. shares compounds with Fam108B counter;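 active = inhibition above a limit from the primary screen, the mean over all compounds plus 3 SD, cut at about 19% in these data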;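 also: inhibitors free the probe so polarization falls as inhibition rises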
# Fam108b ABPP HTS – mouse ABHD17B inhibition; shares compounds with Fam108B counter; recombinant Fam108b, gel-based ABPP, fluorophosphonate probe; inhibition, % at 20 µM; actives 44% (n = 260); in the data active = inhibition above about 40%
# HTRA1 conf – HTRA1 (human) inhibition, confirmation. shares compounds with HTRA1 inhibitor. actives 66% (n = 1,600). recombinant HTRA1, FP-rhodamine activity-based probe, fluorescence polarization. inhibition, % at 5.96 µM. AID 540248;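 active = mean inhibition over three repeats above a set limit taken from the earlier primary screen, cut at about 37% in these data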;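 also: inhibitors block probe binding so polarization drops and inhibition rises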
# BSA TAMRA ctr – counter-screen for TCR-CD3 interaction inhibitors: BSA probe | shares compounds with TCR CD3 inh | TAMRA-labeled BSA probe fluorescence counterscreen | inhibition, % at 9.4 µM | actives 10% (n = 1,200) | AID 652035; in the data active = inhibition above about 23%
# TCR-CD3 inh conf – TCR-CD3 interaction inhibition, confirmation; shares compounds with TCR CD3 inh; TAMRA-labeled TCR probe fluorescence binding assay; inhibition, % at 9.4 µM; actives 48% (n = 1,200); AID 652036
# mABHD4 conf – ABHD4 (mouse) inhibition, FP confirmation; actives 55% (n = 1,800); purified mABHD4, FP-Rh probe fluorescence polarization; inhibition, % at 8.92 µM; shares compounds with ABHD4 inh; AID 720658;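 active = mean inhibition across replicates above the hit cutoff set in the primary screen, cut at about 30% in these data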
# SIAE inh conf – human SIAE inhibition, confirmation; shares compounds with SIAE inh; SIAE FP-Rh activity-based probe, fluorescence polarization; inhibition, % at 9.66 µM; actives 13% (n = 2,300); AID 1117263;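 active = mean inhibition of the replicates above the hit cutoff set in the primary screen, cut at about 17% in these data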;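 also: inhibitors lower polarization as more probe stays unbound to SIAE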
# A number is an active result; 0 = inactive; - = not tested or not shown. Sampled rows, rich in hits. Any-hit rate of the full collection: about 1.8%. Rule as the data show it, unless noted: active = inhibition above about 19%; inactive = the rest.
SMILES,SIAE inh,TCR CD3 inh,ABHD4 inh,Fam108B counter,PME-1 inh,HTRA1 inhibitor,Fam108b confirm,SIAE inh conf,others
O=C(NC1CCCCCC1)c1c(O)c2ccccc2[nH]c1=O,0,0,0,0,0,0,-,-,
O=[N+]([O-])c1ccc(N/N=C/c2ccccc2O)cc1,40.2,0,0,47.3,44.9,0,29.6,0,
O=[N+]([O-])c1cc(/C=N/n2c(-c3cccnc3)n[nH]c2=S)ccc1Cl,0,0,0,0,0,0,-,-,
Cc1cccc2c(N=O)c(O)[nH]c12,45.5,0,0,27.5,53.1,0,24.1,42.5,
CCc1nnn2c1Cn1c3ccccc3c(=O)n1[C@@H](C)C2,0,-,0,-,-,-,-,-,
Fc1ccc2nc(Nc3nc4cc5c(cc4s3)OCO5)sc2c1,24.6,0,0,39.7,52.5,0,45.7,0,Fam108b ABPP HTS=95.0
COc1ccc(CN2C(=O)c3ccccc3C2c2nnnn2-c2c(C)cccc2C)cc1OC (configuration not stated),0,0,0,-,-,-,-,-,
CCOc1cc(/C=N/Nc2ccc(S(=O)(=O)Nc3ccccc3C(=O)O)cc2[N+](=O)[O-])cc(Cl)c1O,31.9,0,72.6,-,-,75.3,-,0,HTRA1 conf=67.8;mABHD4 conf=86.3
Cc1[nH]c2ccccc2c1/C=N/NC(=O)C1CC1(c1ccccc1)c1ccccc1 (configuration not stated),27.0,0,0,21.1,41.8,0,0,0,
c1ccc([C@H]2CN3C(=N2)Sc2ccccc23)cc1,0,0,0,-,0,0,-,-,
COc1ccccc1NC(=O)Cc1csc(NC(=S)Nc2ccccc2)n1,0,0,0,0,0,0,-,-,
COc1cccc(C(=O)OCC(=O)NC23CC4CC(CC(C4)C2)C3)c1,0,0,0,-,-,0,-,-,
Cc1ccc(OCCn2cc(/C=N/NC(=O)c3ccncc3)c3ccccc32)cc1,28.6,0,0,33.8,68.8,0,0,0,
COc1ccc2oc(=O)c(-c3csc(Nc4cccc(O)c4)n3)cc2c1,39.2,0,0,34.1,47.3,0,39.4,0,Fam108b ABPP HTS=100.0
COc1cc(NC(=O)c2cc3ccccc3cc2O)c(OC)cc1Cl,18.3,0,0,29.7,42.0,0,0,0,
COC(=O)[C@@]1(OC(C)=O)CC(OC(C)=O)[C@H](OC(C)=O)[C@H](OC(C)=O)C1Br (some centres not stated),0,-,0,-,-,-,-,-,
CC1=CC(C)(C)Nc2ccc(OC(=O)CN3C(=O)c4ccccc4C3=O)cc21,0,0,0,0,0,0,-,-,
CC(C)c1ccccc1NC(=O)COC(=O)c1cccnc1,0,0,0,0,0,0,-,-,
CNC(=S)N/N=C/c1cn(CCOc2ccccc2OC)c2ccccc12,0,0,0,0,0,0,-,-,
CN(C)c1ccc(NC(=O)CSc2nc(N)c(C(=O)Nc3ccc(N(C)C)cc3)s2)cc1,19.6,0,0,19.3,0,0,0,0,
Cc1cc(O)ccc1N=Cc1c(C(F)(F)F)[nH][nH]c1=O,73.2,83.6,108.7,31.1,89.1,103.8,0,0,HTRA1 conf=0;BSA TAMRA ctr=29.5;TCR-CD3 inh conf=0;mABHD4 conf=0
O=C(N/N=C/c1c(O)n(-c2ccccc2Cl)c(=O)c2ccccc12)c1cccnc1,0,0,0,-,-,0,-,-,
CCC(=O)Oc1ccc(C/C(=N\O)c2ccc(O)cc2O)o1,36.8,0,0,25.9,36.0,0,0,28.2,
Cc1ccc(Cn2cc(CN(C(C)(C)C)S(=O)(=O)c3ccc(F)cc3Br)nn2)cc1,0,-,0,-,-,-,-,-,
Cc1ccc(O)c(CNCCNCc2cc(C)ccc2O)c1,0,0,0,0,0,37.8,-,-,HTRA1 conf=52.7
SMILES,SIAE inh,TCR CD3 inh,ABHD4 inh,Fam108B counter,PME-1 inh,HTRA1 inhibitor,Fam108b confirm,SIAE inh conf,others
O=S(=O)(c1ccc(F)cc1)N1CN(Cc2ccco2)c2nc3ccccc3nc21,33.6,45.7,45.5,0,0,45.9,-,0,HTRA1 conf=0;BSA TAMRA ctr=0;TCR-CD3 inh conf=0;mABHD4 conf=0
COc1cccc(CNC(=O)[C@@H]2CCCN2C(=O)[C@H]2CCCCN2C(=O)OC(C)(C)C)c1,0,0,0,-,-,-,-,-,
COc1ccccc1Nc1ccc(NC(=O)c2cccc([N+](=O)[O-])c2C)cc1,17.7,0,0,19.9,0,0,0,0,
CC(=O)Nc1ccc(N2C(=O)c3cccc4c(O)ccc(c34)C2=O)cc1,26.1,54.4,0,25.6,0,0,0,17.3,BSA TAMRA ctr=74.3;TCR-CD3 inh conf=51.8
O=C1c2cccc3c(O)ccc(c23)C(=O)N1c1ccc(Cl)cc1,36.6,32.5,57.1,20.3,36.6,0,0,0,BSA TAMRA ctr=26.2;TCR-CD3 inh conf=20.5;mABHD4 conf=30.6
CS(=O)(=O)N1CCC[C@]2(CC[C@H](CCC#N)O2)C1,0,-,0,-,-,-,-,-,
O=C1c2cccc3c(O)ccc(c23)C(=O)N1Cc1ccco1,20.2,40.6,49.2,-,-,44.0,-,21.1,HTRA1 conf=38.2;BSA TAMRA ctr=66.7;TCR-CD3 inh conf=47.3;mABHD4 conf=45.5
CC(C)c1cc2c(c(O)c1O)[C@@]13CCCC(C)(C)C1CC2OC3=O (some centres not stated),20.1,0,30.9,0,0,48.3,-,-,HTRA1 conf=0;mABHD4 conf=0
Cn1c(NC(=O)c2ccccc2)nc(Cc2ccccc2)c1-c1ccccc1,0,-,0,-,-,-,-,-,
O=C(Nc1ccc(Cl)c(Cl)c1)C1CCCN(c2nnc(-n3cccc3)s2)C1 (configuration not stated),0,-,0,-,-,-,-,-,
CNc1ccc2c3c(cccc13)C(=O)N(C)C2=O,69.7,83.5,102.6,62.0,77.1,83.7,47.1,66.1,Fam108b ABPP HTS=0;HTRA1 conf=74.7;BSA TAMRA ctr=138.1;TCR-CD3 inh conf=103.8;mABHD4 conf=118.9
Cc1ccc(NC(=O)NNS(=O)(=O)c2ccc(Br)cc2)cc1,0,0,0,0,0,0,-,-,
O=C(NCCc1ccccn1)c1ccc2c(c1)ncn2C1CCCCC1,0,-,0,-,-,-,-,-,
CCN(CC)C(=O)Cn1ncc2c1-c1ccccc1OC2,0,0,0,0,0,0,-,-,
O=C1CC2c3cc(Br)ccc3CCN2C(=O)CN1Cc1ccccc1 (configuration not stated),0,0,0,-,-,-,-,-,

# Compound activity (PubChem BioAssay)
